Test results published in ChEMBL document CHEMBL2093137, “WHO-TDR NTD Screening”.
In brackets after ≈: the same amount, converted by molar mass.

Key:
[1] = WHO-TDR: Cytotoxicity; assay type: toxicity, cell-based; details: human, MRC5 cells
Plasmodium falciparum K1 = experiment: WHO-TDR: Malaria; assay type: functional, organism-based, Homo sapiens; details: Erythrocyte
Outline: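 A diverse library of 10,000 compounds from Life Chemicals, filtered for drug-likeness and reactive groups, was screened against the intra-erythrocytic Plasmodium falciparum K1 strain in human red blood cells. Previously published standard procedures were followed, with a reference drug as positive control. Antiplasmodial potency is given as IC50.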

Trypanosoma cruzi = experiment: WHO-TDR: Chagas disease; assay type: functional, organism-based, Homo sapiens; details: MRC5
Outline: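 Whole-organism screen of a 10,000-compound diverse library from Life Chemicals, filtered for drug-likeness and reactive groups, against intracellular amastigotes of Trypanosoma cruzi Tulahuen CL2 beta-galactosidase strain grown in MRC-5SV2 human lung fibroblast host cells. The assay followed previously published standard procedures, with a reference drug as positive control. Antiparasitic potency is reported as IC50.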

[2] = test system: Trypanosoma brucei brucei; experiment: WHO-TDR: Human African Trypanosomiasis (HAT); assay type: functional, organism-based; details: Squib-427
Outline: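 A diverse library of 10,000 compounds from Life Chemicals, filtered for drug-likeness and reactive groups, was screened against bloodstream forms of Trypanosoma brucei Squib 427 strain in a whole-organism assay. Previously published standard procedures were followed, with reference drugs serving as positive controls. Antiparasitic potency is given as IC50.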

Leishmania infantum = experiment: WHO-TDR: Leishmaniasis; assay type: functional, organism-based, Mus musculus; details: Macrophage
Outline: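 A diverse library of 10,000 compounds from Life Chemicals, filtered for drug-likeness and reactive groups, was screened against whole organisms. The targets were intracellular amastigotes of Leishmania infantum MHOM/MA(BE)/67 growing in murine peritoneal macrophages. Previously published standard procedures were followed, with a reference drug as positive control. Antiparasitic potency is given as IC50.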

Onchocerca lienalis [3] = experiment: (§1) WHO-TDR: Onchocerciasis; assay type: functional; set-up: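 at 12.5 µM on microfilariae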
Outline: (§2)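 Microfilariae of Onchocerca ochengi or Onchocerca lienalis, animal pathogens standing in for the human parasite, were exposed to compounds in a whole-organism screen. The compounds came from a 10,000-compound diverse Life Chemicals library filtered for drug-likeness and reactive groups. Results are expressed as percent inhibition and IC50.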

Onchocerca lienalis [4] = experiment: as §1; assay type: functional, organism-based; outline: as §2
Schistosoma mansoni [5] = experiment: (§3) WHO-TDR: Schistosomiasis; assay type: functional; set-up: concentration or dose not given beside the values
Outline: (§4)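 In this whole-organism assay, larval and/or adult worms of Schistosoma mansoni (Puerto Rican strain) were exposed to compounds from a diverse Life Chemicals library of 10,000 members. A reference drug served as positive control. Activity is stated as percent inhibition and IC50.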

Brugia malayi [6] = experiment: (§5) WHO-TDR: Lymphatic Filariasis; assay type: functional; set-up: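 tested at 10 µM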
Outline: (§6)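 In a whole-organism assay, Brugia malayi microfilariae were screened against a diverse Life Chemicals library that had been filtered for drug-likeness and reactive groups. That library comprised 10,000 compounds. Activity is expressed as percent inhibition and as IC50.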

Brugia malayi [7] = experiment: as §5; assay type: functional, organism-based; outline: as §6
Brugia malayi [8] = experiment: as §5; assay type: functional; set-up: concentration or dose not given beside the values; outline: as §6; remark: listed apart in the source
Brugia malayi [9] = experiment: as §5; assay type: functional, organism-based; outline: as §6; remark: listed apart in the source
Schistosoma mansoni [10] = experiment: as §3; assay type: functional, organism-based; outline: as §4

IC50 (Plasmodium falciparum K1) [µg/mL]	IC50 [2] [µg/mL]	IC50 (Leishmania infantum) [µg/mL]	IC50 (Onchocerca lienalis [4]) [µg/mL]	IC50 (Brugia malayi [7]) [nM]	IC50 (Brugia malayi [9]) [nM]	IC50 (Schistosoma mansoni [10]) [nM]	Compound	IC50 [1] [µg/mL]	IC50 (Trypanosoma cruzi) [µg/mL]	% Inhibition (Onchocerca lienalis [3]) [%]	% Inhibition (Schistosoma mansoni [5]) [%]	% Inhibition (Brugia malayi [6]) [%]	% Inhibition (Brugia malayi [8]) [%]
0.564 (≈ 1.75 µM)	0.309 (≈ 0.96 µM)	1.9 (≈ 5.9 µM)	0.344 (≈ 1.07 µM)				O=C(Nc1nc(-c2ccccn2)cs1)c1ccc(Cl)s1	4.39 (≈ 13.6 µM)	< 0.0965	100			
> 11.5	> 11.5	3.74 (≈ 9.71 µM)		1770	260		Cc1cccc(-n2nc3c(c2NC(=O)Nc2cccc(Cl)c2)CSC3)c1	> 11.5	9.48 (≈ 24.6 µM)	33.34	25	100	100
> 15	> 15	> 15		5950	7070		CCOC(=O)c1ccc(NC(=O)CSc2nnc(NC(=O)C34CC5CC(CC(C5)C3)C4)s2)cc1	> 15	> 15	40	0	100	100
> 10.5	> 10.5	> 10.5			853		O=C(Nc1nnc(S)s1)c1cc(Br)ccc1Cl	> 10.5	> 10.5	0	0	0	100
> 15.3	> 15.3	4.96 (≈ 10.5 µM)			2970		COC(=O)c1c(NC(=O)c2cc3ccccc3oc2=O)sc2c1CCN(Cc1ccccc1)C2	8.92 (≈ 18.8 µM)	0.637 (≈ 1.34 µM)	0	0	100	100
0.572 (≈ 1.24 µM)	0.478 (≈ 1.04 µM)	0.484 (≈ 1.05 µM)		530	530		CC(C)N1CCc2c(sc(NC(=O)c3cc4c(ccc5ccccc54)oc3=O)c2C(N)=O)C1	0.416 (≈ 0.901 µM)	0.149 (≈ 0.323 µM)	-1	0	100	100
> 13.8	3.6 (≈ 7.79 µM)	4.48 (≈ 9.71 µM)			1180		Cc1ccc(S(=O)(=O)Nc2ccccc2C(=O)Nc2nc3c(s2)Cc2ccccc2-3)cc1	2.51 (≈ 5.44 µM)	4.98 (≈ 10.8 µM)	0	0	25	100
4.75 (≈ 12.4 µM)	0.367 (≈ 0.96 µM)	0.782 (≈ 2.04 µM)	1.42 (≈ 3.71 µM)				O=C(Nc1nc2c(s1)CSc1ccccc1-2)C1COc2ccccc2O1 (configuration not stated)	2.62 (≈ 6.86 µM)	0.502 (≈ 1.31 µM)	100	100	33.33	0
4.54 (≈ 9.33 µM)	0.473 (≈ 0.971 µM)	4.73 (≈ 9.71 µM)		5180	4950		O=C(COc1cccc2c1CCN(Cc1ccccc1F)C2=O)N1CCC(Cc2ccccc2)CC1	4.56 (≈ 9.37 µM)	0.557 (≈ 1.14 µM)	0	0	100	100
> 12	3.83 (≈ 9.6 µM)	> 12	1.48 (≈ 3.7 µM)				CCn1nnc2c(N3CCN(C(c4ccccc4)c4ccccc4)CC3)ncnc21	> 12	3.62 (≈ 9.06 µM)	100	0	0	
0.746 (≈ 1.73 µM)	4.18 (≈ 9.71 µM)	4.18 (≈ 9.71 µM)	1.75 (≈ 4.06 µM)			6700	CCOC(=O)N1CCc2c(sc(NC(=O)c3nc4ccccc4s3)c2C(N)=O)C1	4.58 (≈ 10.6 µM)	1.52 (≈ 3.54 µM)	100	100		
0.505	3.73	4.58			2990		COc1ccc(C(=O)C[n+]2cc(-c3ccc(OC)cc3)n3c2CCCCC3)cc1	0.572	< 0.141	0	50	50	99
5.13 (≈ 13.6 µM)	> 11.3	> 11.3				3800	Cn1ncc2c(N3CCOCC3)nc(NCCc3c[nH]c4ccccc34)nc21 [TDR79432]	3.75 (≈ 9.93 µM)	2.69 (≈ 7.11 µM)	0	100		
